From the M2OR odorant receptor database

Columns and labels:
Details in all cases: stereoisomer not certain
OR6C65 (Homo sapiens) = molecular target: T1, OR6C65 (Homo sapiens) (UniProt A6NJZ3)
T1 sequence (whole entry): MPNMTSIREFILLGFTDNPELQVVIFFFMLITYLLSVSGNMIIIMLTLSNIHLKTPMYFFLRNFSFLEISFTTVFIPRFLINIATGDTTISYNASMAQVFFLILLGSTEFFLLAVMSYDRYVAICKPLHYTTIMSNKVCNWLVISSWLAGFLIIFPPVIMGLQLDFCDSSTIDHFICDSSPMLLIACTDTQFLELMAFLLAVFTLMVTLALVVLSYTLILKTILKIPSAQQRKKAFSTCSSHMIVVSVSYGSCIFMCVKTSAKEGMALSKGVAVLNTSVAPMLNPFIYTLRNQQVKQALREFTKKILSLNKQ
Method in brief: (§1)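 Values were gathered from published papers (main text and supplementary material), with extra details requested from the original authors when needed, and checked for typos and inconsistencies. Each receptor–molecule pair is called responsive (active) if the original authors judged the measured signal statistically different from baseline, and non-responsive (inactive) otherwise. Assay methods varied by source, often transient mammalian cell-line luciferase assays. Recorded details include cell line, G-protein, co-transfected protein and tags.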

OR6C68 (Homo sapiens) = molecular target: T2, OR6C68 (Homo sapiens) (UniProt A6NDL8)
T2 sequence (whole entry): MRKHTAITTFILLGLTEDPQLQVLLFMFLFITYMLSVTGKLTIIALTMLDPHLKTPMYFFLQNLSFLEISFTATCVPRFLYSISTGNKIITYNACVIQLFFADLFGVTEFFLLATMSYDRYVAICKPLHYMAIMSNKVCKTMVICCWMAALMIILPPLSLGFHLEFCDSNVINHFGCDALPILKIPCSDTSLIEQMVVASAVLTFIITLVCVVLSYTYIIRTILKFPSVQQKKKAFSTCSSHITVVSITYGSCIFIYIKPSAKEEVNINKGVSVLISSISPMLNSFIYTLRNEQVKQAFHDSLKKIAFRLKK
Method in brief: as §1

OR6C70 (Homo sapiens) = molecular target: T3, OR6C70 (Homo sapiens) (UniProt A6NIJ9)
T3 sequence (whole entry): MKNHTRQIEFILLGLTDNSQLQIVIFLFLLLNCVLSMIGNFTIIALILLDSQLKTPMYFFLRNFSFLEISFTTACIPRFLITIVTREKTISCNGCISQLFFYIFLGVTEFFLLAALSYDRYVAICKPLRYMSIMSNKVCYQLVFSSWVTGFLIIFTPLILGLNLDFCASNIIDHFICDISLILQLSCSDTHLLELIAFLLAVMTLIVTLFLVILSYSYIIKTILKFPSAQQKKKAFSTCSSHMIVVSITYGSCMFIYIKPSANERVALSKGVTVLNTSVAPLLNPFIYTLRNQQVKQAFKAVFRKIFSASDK
Method in brief: as §1

OR6C74 (Homo sapiens) = molecular target: T4, OR6C74 (Homo sapiens) (UniProt A6NCV1)
T4 sequence (whole entry): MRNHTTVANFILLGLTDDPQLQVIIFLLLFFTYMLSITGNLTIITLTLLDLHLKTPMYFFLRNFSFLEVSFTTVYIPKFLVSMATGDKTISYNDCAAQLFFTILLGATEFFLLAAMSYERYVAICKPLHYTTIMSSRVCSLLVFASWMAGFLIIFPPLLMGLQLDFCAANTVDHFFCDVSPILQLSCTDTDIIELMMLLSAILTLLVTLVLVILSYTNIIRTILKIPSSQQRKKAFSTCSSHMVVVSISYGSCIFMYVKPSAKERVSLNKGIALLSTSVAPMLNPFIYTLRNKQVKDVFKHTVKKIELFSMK
Method in brief: as §1

OR6C75 (Homo sapiens) = molecular target: T5, OR6C75 (Homo sapiens) (UniProt A6NL08)
T5 sequence (whole entry): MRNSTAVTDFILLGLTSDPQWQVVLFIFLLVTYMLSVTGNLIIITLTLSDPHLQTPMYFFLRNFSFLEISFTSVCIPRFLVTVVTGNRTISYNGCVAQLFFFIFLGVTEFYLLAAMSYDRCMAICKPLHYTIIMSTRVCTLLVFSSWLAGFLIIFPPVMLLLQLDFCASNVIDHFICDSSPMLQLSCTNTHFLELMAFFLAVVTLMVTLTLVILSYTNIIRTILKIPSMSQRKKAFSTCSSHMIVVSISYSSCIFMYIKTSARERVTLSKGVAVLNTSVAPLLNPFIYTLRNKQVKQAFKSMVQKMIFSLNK
Method in brief: as §1

OR6C76 (Homo sapiens) = molecular target: T6, OR6C76 (Homo sapiens) (UniProt A6NM76)
T6 sequence (whole entry): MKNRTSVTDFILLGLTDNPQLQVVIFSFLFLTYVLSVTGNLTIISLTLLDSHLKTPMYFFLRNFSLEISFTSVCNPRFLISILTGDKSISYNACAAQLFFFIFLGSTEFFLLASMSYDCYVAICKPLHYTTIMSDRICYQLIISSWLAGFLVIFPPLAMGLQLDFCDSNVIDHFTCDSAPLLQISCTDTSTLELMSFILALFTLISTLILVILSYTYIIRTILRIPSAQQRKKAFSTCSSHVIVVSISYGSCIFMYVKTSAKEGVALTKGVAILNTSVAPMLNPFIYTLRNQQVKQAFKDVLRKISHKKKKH
Method in brief: as §1

OR6F1 (Homo sapiens) = molecular target: T7, OR6F1 (Homo sapiens) (UniProt Q8NGZ6)
T7 sequence (whole entry): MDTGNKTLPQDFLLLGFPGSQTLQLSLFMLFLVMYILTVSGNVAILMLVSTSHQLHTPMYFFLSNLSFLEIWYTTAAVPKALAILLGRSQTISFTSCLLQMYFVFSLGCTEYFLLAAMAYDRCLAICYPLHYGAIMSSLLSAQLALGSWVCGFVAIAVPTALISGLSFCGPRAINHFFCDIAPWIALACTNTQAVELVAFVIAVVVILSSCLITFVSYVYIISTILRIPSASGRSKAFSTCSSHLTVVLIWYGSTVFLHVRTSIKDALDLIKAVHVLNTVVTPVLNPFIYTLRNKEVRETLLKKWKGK
Method in brief: as §1

OR6J1 (Homo sapiens) = molecular target: T8, OR6J1 (Homo sapiens) (UniProt Q8NGC5)
T8 sequence (whole entry): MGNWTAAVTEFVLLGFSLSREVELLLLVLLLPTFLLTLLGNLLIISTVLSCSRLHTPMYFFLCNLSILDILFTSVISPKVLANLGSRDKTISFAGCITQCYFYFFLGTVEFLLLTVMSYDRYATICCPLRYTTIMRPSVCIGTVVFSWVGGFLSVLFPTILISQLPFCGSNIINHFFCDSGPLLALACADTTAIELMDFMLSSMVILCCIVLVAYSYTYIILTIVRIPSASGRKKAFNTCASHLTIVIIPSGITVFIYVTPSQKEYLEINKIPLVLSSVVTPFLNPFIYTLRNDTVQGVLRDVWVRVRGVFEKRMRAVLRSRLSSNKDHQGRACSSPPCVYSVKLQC
Method in brief: as §1

OR6K2 (Homo sapiens) = molecular target: T9, OR6K2 (Homo sapiens) (UniProt Q8NGY2)
T9 sequence (whole entry): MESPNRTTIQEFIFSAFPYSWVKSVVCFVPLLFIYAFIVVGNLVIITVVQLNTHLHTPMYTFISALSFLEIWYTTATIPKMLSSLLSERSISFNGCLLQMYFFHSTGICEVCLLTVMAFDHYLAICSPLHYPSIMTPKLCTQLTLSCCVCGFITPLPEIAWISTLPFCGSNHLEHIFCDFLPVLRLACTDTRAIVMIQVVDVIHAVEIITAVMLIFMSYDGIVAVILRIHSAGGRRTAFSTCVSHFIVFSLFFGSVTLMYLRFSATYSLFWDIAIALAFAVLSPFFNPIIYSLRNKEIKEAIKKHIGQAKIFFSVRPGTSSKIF
Method in brief: as §1

OR6K3 (Homo sapiens) = molecular target: T10, OR6K3 (Homo sapiens) (UniProt Q8NGY3)
T10 sequence (whole entry): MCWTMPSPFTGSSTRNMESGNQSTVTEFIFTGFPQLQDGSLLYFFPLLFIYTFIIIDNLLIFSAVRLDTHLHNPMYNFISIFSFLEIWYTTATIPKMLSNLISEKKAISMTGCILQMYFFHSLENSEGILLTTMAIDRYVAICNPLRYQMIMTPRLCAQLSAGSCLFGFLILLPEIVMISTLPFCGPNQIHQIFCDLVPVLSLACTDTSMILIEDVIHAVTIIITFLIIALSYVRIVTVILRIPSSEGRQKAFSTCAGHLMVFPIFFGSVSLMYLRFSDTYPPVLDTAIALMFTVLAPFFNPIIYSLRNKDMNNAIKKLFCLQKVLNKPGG
Method in brief: as §1

OR6K6 (Homo sapiens) = molecular target: T11, OR6K6 (Homo sapiens) (UniProt Q8NGW6)
T11 sequence (whole entry): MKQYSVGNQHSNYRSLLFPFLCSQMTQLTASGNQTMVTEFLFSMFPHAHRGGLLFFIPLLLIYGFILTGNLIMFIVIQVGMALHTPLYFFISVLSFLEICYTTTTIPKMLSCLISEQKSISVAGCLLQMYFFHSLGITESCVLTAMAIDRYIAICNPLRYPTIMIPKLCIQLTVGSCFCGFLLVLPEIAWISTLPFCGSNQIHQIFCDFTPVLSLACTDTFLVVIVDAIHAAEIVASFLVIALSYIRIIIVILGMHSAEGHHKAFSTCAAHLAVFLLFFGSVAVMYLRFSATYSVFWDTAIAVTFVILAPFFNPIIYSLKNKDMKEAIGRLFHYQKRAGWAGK
Method in brief: as §1

OR6M1 (Homo sapiens) = molecular target: T12, OR6M1 (Homo sapiens) (UniProt Q8NGM8)
T12 sequence (whole entry): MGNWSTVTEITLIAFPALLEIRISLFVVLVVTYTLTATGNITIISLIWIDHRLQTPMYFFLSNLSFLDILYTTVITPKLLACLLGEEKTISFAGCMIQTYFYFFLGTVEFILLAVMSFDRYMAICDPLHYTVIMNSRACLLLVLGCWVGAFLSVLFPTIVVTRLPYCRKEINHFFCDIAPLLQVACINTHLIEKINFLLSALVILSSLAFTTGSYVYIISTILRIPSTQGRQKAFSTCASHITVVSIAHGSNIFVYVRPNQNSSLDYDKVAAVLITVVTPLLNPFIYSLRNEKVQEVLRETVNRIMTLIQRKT
Method in brief: as §1

OR6N1 (Homo sapiens) = molecular target: T13, OR6N1 (Homo sapiens) (UniProt Q8NGY5)
T13 sequence (whole entry): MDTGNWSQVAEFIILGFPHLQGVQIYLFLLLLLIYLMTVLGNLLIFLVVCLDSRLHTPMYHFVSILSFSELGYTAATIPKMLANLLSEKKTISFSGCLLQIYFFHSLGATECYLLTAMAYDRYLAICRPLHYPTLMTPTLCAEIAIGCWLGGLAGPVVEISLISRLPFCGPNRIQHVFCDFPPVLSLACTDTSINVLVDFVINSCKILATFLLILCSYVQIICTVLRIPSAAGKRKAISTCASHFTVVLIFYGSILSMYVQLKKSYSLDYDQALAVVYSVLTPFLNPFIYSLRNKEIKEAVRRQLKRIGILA
Method in brief: as §1

OR6N2 (Homo sapiens) = molecular target: T14, OR6N2 (Homo sapiens) (UniProt Q8NGY6)
T14 sequence (whole entry): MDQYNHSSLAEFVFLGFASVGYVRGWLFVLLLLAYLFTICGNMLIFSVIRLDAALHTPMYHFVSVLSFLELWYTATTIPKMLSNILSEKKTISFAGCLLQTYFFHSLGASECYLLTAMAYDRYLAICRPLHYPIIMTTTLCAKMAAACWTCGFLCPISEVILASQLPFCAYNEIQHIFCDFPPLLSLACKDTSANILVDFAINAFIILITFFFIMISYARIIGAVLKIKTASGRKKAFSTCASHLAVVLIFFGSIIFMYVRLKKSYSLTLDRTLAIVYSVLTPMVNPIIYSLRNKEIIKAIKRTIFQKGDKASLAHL
Method in brief: as §1

OR6P1 (Homo sapiens) = molecular target: T15, OR6P1 (Homo sapiens) (UniProt Q8NGX9)
T15 sequence (whole entry): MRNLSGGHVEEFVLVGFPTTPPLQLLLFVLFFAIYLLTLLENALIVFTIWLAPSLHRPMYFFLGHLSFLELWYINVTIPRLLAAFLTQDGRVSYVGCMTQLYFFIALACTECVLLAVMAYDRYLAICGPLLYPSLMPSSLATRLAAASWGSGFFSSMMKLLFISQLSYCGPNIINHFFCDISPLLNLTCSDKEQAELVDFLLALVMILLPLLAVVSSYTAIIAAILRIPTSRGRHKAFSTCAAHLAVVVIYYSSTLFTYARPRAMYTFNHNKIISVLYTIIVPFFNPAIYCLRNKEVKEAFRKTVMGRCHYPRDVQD
Method in brief: as §1

OR6Q1 (Homo sapiens) = molecular target: T16, OR6Q1 (Homo sapiens) (UniProt Q8NGQ2)
T16 sequence (whole entry): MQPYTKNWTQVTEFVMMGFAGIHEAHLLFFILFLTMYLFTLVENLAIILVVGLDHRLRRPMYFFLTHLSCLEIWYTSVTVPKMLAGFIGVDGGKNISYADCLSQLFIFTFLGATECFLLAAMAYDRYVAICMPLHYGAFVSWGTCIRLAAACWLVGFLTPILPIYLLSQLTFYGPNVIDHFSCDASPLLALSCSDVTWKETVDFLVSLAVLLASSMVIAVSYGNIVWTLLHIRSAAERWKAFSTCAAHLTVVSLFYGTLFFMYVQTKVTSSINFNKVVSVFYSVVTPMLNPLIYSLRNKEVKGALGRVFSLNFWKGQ
Method in brief: as §1

Measured: odorant receptor agonist call

CCCCCC(=O)C(C)C(C)=O (stereo unspecified)
inactive: all assays above
